# Measured values from ChEMBL document CHEMBL3612059, “Synthesis of 1,2-benzisoxazole tethered 1,2,3-triazoles that exhibit anticancer activity in acute myeloid leukemia cell lines by inhibiting histone deacetylases, and inducing p21 and tubulin acetylation” (Bioorg Med Chem, 2015).
# The source made the active and inactive calls. No cut-off for these calls is given here.
# Key:
# MOLM-14 [1] = test: Induction of apoptosis in human MOLM14 cells assessed as necrotic cells at 5 uM after 72 hrs by Annexin V-FITC/propidium iodide staining-based flow cytometric analysis (reference value: 1%); type: functional
# Outline: (§1)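 100,000 cells per well treated with 2.5, 5.0 or 10 μM for 72 h. Washed in ice-cold Ca/Mg-free PBS, resuspended in 100 μl binding buffer, stained with 5 μl PI plus 3 μl annexin V-FITC for 15 min in the dark, then read immediately by flow cytometry. Quadrants scored as live, early apoptotic, late apoptotic and necrotic.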
# MV4-11 [2] = test: Induction of apoptosis in human MV4-11 cells assessed as late apoptotic cells at 2.5 uM after 72 hrs by Annexin V-FITC/propidium iodide staining-based flow cytometric analysis (reference value: 2%); type: functional; outline: as §1
# MV4-11 [3] = test: Induction of apoptosis in human MV4-11 cells assessed as early apoptotic cells at 10 uM after 72 hrs by Annexin V-FITC/propidium iodide staining-based flow cytometric analysis (reference value: 7%); type: functional; outline: as §1
# [4] = molecular target: T1, Protein deacetylase HDAC6 (Homo sapiens) (UniProt Q9UBN7); test: Inhibition of HDAC6 in human MV4-11 cells assessed as increase in acetylation of tubulin at lysine 40 by Western blot analysis; type: cell-based
# T1 sequence (whole entry): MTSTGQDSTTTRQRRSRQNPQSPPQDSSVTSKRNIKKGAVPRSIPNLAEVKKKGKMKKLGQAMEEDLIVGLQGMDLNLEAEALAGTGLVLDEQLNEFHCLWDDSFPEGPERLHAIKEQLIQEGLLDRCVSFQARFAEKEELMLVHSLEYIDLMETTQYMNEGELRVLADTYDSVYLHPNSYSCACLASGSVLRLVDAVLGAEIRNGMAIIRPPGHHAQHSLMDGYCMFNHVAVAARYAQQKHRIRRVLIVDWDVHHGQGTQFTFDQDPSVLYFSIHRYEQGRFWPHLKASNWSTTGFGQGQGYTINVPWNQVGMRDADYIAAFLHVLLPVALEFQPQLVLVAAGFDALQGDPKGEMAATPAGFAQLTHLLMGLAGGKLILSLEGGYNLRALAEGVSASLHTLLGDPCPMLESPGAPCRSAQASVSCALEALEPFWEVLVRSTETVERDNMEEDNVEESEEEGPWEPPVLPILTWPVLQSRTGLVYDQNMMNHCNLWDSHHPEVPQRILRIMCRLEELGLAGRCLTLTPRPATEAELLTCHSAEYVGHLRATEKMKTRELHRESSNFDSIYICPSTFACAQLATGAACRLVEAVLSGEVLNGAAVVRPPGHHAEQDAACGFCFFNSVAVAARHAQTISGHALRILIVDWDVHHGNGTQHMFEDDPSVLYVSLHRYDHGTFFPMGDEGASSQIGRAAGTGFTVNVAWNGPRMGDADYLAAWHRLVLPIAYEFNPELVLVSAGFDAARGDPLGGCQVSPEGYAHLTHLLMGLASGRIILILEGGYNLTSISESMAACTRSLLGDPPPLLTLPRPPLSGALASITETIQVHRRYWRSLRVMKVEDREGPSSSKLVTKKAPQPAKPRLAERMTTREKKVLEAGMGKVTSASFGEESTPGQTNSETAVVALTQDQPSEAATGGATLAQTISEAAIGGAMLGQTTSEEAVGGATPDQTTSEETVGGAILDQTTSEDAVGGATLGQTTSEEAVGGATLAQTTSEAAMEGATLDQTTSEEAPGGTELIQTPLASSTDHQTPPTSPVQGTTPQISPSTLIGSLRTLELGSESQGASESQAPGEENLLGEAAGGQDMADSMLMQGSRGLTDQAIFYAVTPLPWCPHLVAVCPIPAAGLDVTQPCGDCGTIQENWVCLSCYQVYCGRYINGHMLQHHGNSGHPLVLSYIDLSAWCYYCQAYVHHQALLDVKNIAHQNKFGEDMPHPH
# [5] = molecular target: Histone deacetylase (Homo sapiens) (UniProt Q13547+O15379+Q9UBN7+Q92769+Q9UQL6+Q8WUI4+Q9BY41+Q96DB2+P56524+Q9UKV0+Q969S8); test: Inhibition of HDAC in human MV4-11 cells assessed as increase in acetylation of histone H3 by Western blot analysis; type: cell-based
# Outline: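 MV4-11 cells were treated and histones acid-extracted: Triton buffer, then NaCl buffer, 0.24 M H2SO4 on ice for 2 h, acetone precipitation overnight, Bradford quantitation. Histones (0.5 µg) were run on 4-20 % gradient gels, blotted to PVDF, blocked in 5 % milk and probed overnight at 4 °C with anti-acetyl-histone H3 (1:1000). HRP secondary, ECL detection, total histone H3 as loading control.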
# MV4-11 [6] = test: Cytotoxicity against human MV4-11 cells assessed as cell viability at 0.25 to 5 uM by MTT assay; type: functional, cell-based
# Outline: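 AML cells kept in RPMI with 10 % FBS and 1 % penicillin-streptomycin at 37 °C, 5 % CO₂, mycoplasma-screened. Seeded at 8,000 cells/well across a range of concentrations and read at several times up to 96 h. MTT added to 0.5 mg/ml final for 3 h at 37 °C, formazan dissolved in SDS-HCl, absorbance read at 570 nm. IC50 taken from the dose-response curves.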
# MOLM-14 [7] = test: Cell cycle arrest in human MOLM14 cells assessed as accumulation at G2/M phase after 72 hrs by propidium iodide staining-based flow cytometric analysis; type: functional
# Outline: (§2)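 Cells in RPMI with 10 % FBS at 37 °C, 5 % CO₂; treated up to 72 h, washed in cold PBS, fixed in -20 °C-precooled 70 % ethanol at 4 °C. Stained with 50 µg/ml PI, 1 % Triton X-100 and 20 µg/ml RNase A in PBS, 30 min, 37 °C, dark. Cell-cycle phases read by flow cytometry; three independent experiments, mean ± SD.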
# MOLM-14 [8] = test: Cell cycle arrest in human MOLM14 cells assessed as decrease in cells level at G1 phase after 72 hrs by propidium iodide staining-based flow cytometric analysis; type: functional; outline: as §2
# MV4-11 [9] = test: Cell cycle arrest in human MV4-11 cells assessed as decrease in cells level at G1 phase after 72 hrs by propidium iodide staining-based flow cytometric analysis; type: functional; outline: as §2
# MOLM-14 [10] = test: Induction of apoptosis in human MOLM14 cells assessed as late apoptotic cells at 2.5 uM after 72 hrs by Annexin V-FITC/propidium iodide staining-based flow cytometric analysis (reference value: 2%); type: functional; outline: as §1
# MOLM-13 (Homo sapiens) [11] = test: Cell cycle arrest in human MOLM13 cells assessed as accumulation at sub-G1 phase after 72 hrs by propidium iodide staining-based flow cytometric analysis
# MOLM-13 (Homo sapiens) [12] = test: Induction of apoptosis in human MOLM13 cells assessed as necrotic cells at 10 uM after 72 hrs by Annexin V-FITC/propidium iodide staining-based flow cytometric analysis (reference value: 3%)
# MOLM-13 (Homo sapiens) [13] = test: Induction of apoptosis in human MOLM13 cells assessed as early apoptotic cells at 10 uM after 72 hrs by Annexin V-FITC/propidium iodide staining-based flow cytometric analysis (reference value: 11%)
smiles,measurement,setting,value
c1ccc(Oc2ccc(-c3cn(-c4noc5ccccc45)nn3)cc2)cc1,Activity,MOLM-14 [1],7%
same,Activity,MV4-11 [2],15%
same,Activity,MV4-11 [3],20%
same,inhibition,[4],Active
same,inhibition,[5],Active
same,Activity,MV4-11 [6],Dose-dependent effect
same,Activity,MOLM-14 [7],Active
same,Activity,MOLM-14 [8],Active
same,Activity,MV4-11 [9],Active
same,Activity,MOLM-14 [10],26%
same,Activity,MOLM-13 (Homo sapiens) [11],Active
same,Activity,MOLM-13 (Homo sapiens) [12],18%
same,Activity,MOLM-13 (Homo sapiens) [13],28%
